Out of some 360,000 compounds screened, about 500 (0.14%) were called active. The full list was thinned out, with actives kept by preference. Values without a mark were called inactive.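 How the source made its calls: active means mean inhibition of at least 70% across replicates, with every replicate also reaching that level; inconclusive means mean inhibition reaches 70% but some replicates fall short; inactive means mean inhibition below 70%.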
target: Protein S100-A4 (Homo sapiens) (UniProt P26447); experiment: human S100A4 protein-peptide interaction blockers – biochemical, fluorescence polarization, TAMRA-MyoIIA peptide, primary screen (AID 652163); conditions: at 10.7 µM, active compounds read high
Sequence (P26447 whole entry, looked up): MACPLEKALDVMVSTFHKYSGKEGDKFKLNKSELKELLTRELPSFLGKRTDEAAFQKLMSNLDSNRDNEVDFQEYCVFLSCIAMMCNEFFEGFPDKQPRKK
How it was run: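 assay system = human S100A4 monomer with TAMRA-labelled myosin IIA peptide | also added = labelled myosin peptide probe, 5 nM | incubation = 5 min between mix addition and reading | control set = DMSO and TFP controls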

SMILES	inhibition
O=C(C[C@@H]1C=C[C@@H](NS(=O)(=O)c2ccccc2)[C@H](CO)O1)N1CCN(c2ccccc2)CC1	8.62%
C[C@@H]1CN([C@H](C)CO)C(=O)c2cc(NS(=O)(=O)c3cccs3)ccc2O[C@@H](C)CCCCO[C@H]1CN(C)Cc1ccc(C(F)(F)F)cc1	15.3%
C[C@H]1CN([C@@H](C)CO)C(=O)c2cccc(NC(=O)Nc3ccc(C(F)(F)F)cc3)c2O[C@H]1CN(C)CC1CCCCC1	0.766%
COc1ccc(CCNC(=O)CN(c2ccccc2)S(=O)(=O)c2ccccc2)cc1	0.0805%
CN(C)C(=O)C[C@H]1C[C@@H]2c3cc(NC(=O)NC4CCCCC4)ccc3O[C@@H]2[C@@H](CO)O1	12.2%
CCOc1ccc(N(CC(=O)NCCOc2ccccc2OC)S(=O)(=O)c2ccccc2)cc1	116% (active)
O=C(C[C@@H]1CC[C@H]2[C@@H](COC[C@H](O)CN2S(=O)(=O)c2ccc(F)cc2)O1)N[C@H]1CCN(Cc2ccccc2)C1	2.74%
CN1CCN(C(=O)C[C@H]2CC[C@H]3[C@@H](COC[C@H](O)CN3C(=O)c3ccc(F)cc3)O2)CC1	-6.97%
Cc1noc(C)c1S(=O)(=O)Nc1ccc2c(c1)C(=O)N([C@@H](C)CO)C[C@@H](C)[C@@H](CN(C)S(=O)(=O)c1ccccc1)OCCCC[C@H](C)O2	-42.8%
CO[C@H]1CN(C)C(=O)c2cc(NC(=O)C3CCC3)ccc2OC[C@H](C)N(C)C[C@H]1C	6.42%
CCS(=O)(=O)N1[C@H](CO)[C@@H](c2ccccc2)C12CN(C(=O)C1CCC1)C2	-10%
CO[C@@H]1CN(C)C(=O)c2cc(NC(=O)c3ccccc3)ccc2OC[C@H](C)N(C(=O)CN(C)C)C[C@H]1C	-0.975%
CCCNC(=O)Nc1ccc2c(c1)OC[C@H](C)N(C(=O)C1CCC1)C[C@H](C)[C@@H](OC)CN(C)C2=O	-7.21%
COc1cccc2c1C(=O)c1c(O)c3c(c(O)c1C2=O)CC(O)(C(C)=NNC(=O)c1ccc(Cl)c(Cl)c1)CC3OC1CC(N)C(O)C(C)O1 (configuration not stated)	189% (active)
Cc1noc(C)c1NC(=O)N(C)C[C@@H]1OCCCC[C@H](C)Oc2ccc(NC(=O)CCC(F)(F)F)cc2C(=O)N([C@@H](C)CO)C[C@@H]1C	5.68%
C[C@@H]1CN([C@H](C)CO)C(=O)c2cccc(NC(=O)C3CCCCC3)c2O[C@@H]1CN(C)C(=O)NC1CCCCC1	1.54%
C=C[C@H](OC)[C@@H](O)c1ccc(OC)c(O)c1	-5.17%
CCCC(=O)Nc1ccc2c(c1)OC[C@H](C)N(CCC(F)(F)F)C[C@@H](C)[C@H](OC)CN(C)C2=O	-10.8%
CCC(=O)N1CC2(CN(Cc3ccc(Cl)cc3)C2)c2c([nH]c3cc(OC)ccc23)[C@@H]1CO	-4.36%
CNS(=O)(=O)c1ccc2c(c1)[nH]c(=S)n2C	82.4% (active)
O=C(Nc1cccc(C(F)(F)F)c1)c1ccc(N2CCNCC2)c([N+](=O)[O-])c1	-2.54%
C[C@@H]1CCCCO[C@H](CN(C)C(=O)Nc2ccc3c(c2)OCO3)[C@H](C)CN([C@H](C)CO)C(=O)c2cc(NS(C)(=O)=O)ccc2O1	-0.157%
C[C@H]1CN([C@@H](C)CO)C(=O)c2cccc(NC(=O)c3ccncc3)c2O[C@@H]1CN(C)C	1.35%

SMILES	inhibition
COc1ccc(CN(C)C[C@@H]2OCCCC[C@H](C)Oc3ccc(NS(=O)(=O)c4ccc(F)cc4)cc3C(=O)N([C@@H](C)CO)C[C@@H]2C)cc1	-2.85%
COC(=O)c1cc2c(c3c4ccccc4n(S(=O)(=O)c4cccc(C)c4)c13)C(=O)N(Cc1ccccc1)C2	-0.199%
COc1cccc(C(=O)Nc2ccc3c(c2)C(=O)N(C)[C@H]2CC[C@@H](CC(=O)N[C@H](C)c4ccccc4)O[C@H]2CO3)c1	-0.71%
CC(C)NC(=O)N(C)C[C@@H]1Oc2ccc(NC(=O)C3CCCCC3)cc2CC(=O)N([C@H](C)CO)C[C@@H]1C	1.64%
CN1c2ccc(-c3cccc(F)c3)cc2[C@H]2[C@H](CCN2C(=O)c2cccc(F)c2)[C@H]1CO	-3.81%
O=C(C[C@@H]1CC[C@@H]2[C@H](COC[C@H](O)CN2C(=O)c2ccc3c(c2)OCO3)O1)NC1CCCC1	6.17%
COc1ccc(NC(=O)N(C)C[C@@H]2OCCCC[C@@H](C)Oc3ccc(NC(=O)C4CCCCC4)cc3C(=O)N([C@@H](C)CO)C[C@@H]2C)cc1	2.51%
CCCN1C[C@@H](C)[C@@H](OC)CN(C)C(=O)c2cc(NC(=O)CC(F)(F)F)ccc2OC[C@H]1C	-32.9%
COCC(=O)N1[C@H](CO)[C@H](c2ccccc2)C12CN(C(=O)NC1CCCCC1)C2	14.7%
C[C@H](CO)N1C[C@H](C)[C@H](CN(C)S(=O)(=O)c2cccs2)OCCCC[C@H](C)Oc2ccc(NC(=O)CCCN(C)C)cc2C1=O	1.4%
O=C(C[C@@H]1C[C@H]2c3cc(NS(=O)(=O)c4ccc(F)cc4)ccc3O[C@H]2[C@@H](CO)O1)NCc1ccccc1F	-3.71%
N#C[C@H]1[C@@H](c2ccccc2C2=CCCC2)[C@H](CO)N1C(=O)c1cccc(F)c1	7.35%
COc1ccccc1NC(=O)N[C@H]1CC[C@H](CCNS(=O)(=O)c2ccc(Cl)cc2)O[C@H]1CO	107% (active)
O=C(NCC1CC1)[C@@H]1[C@@H](CO)[C@@H]2Cn3c(ccc(-c4ccccc4)c3=O)[C@H]1N2C(=O)C1CC1	5.45%
CCOc1ccc(N(CC(=O)NCCc2ccc(F)cc2)S(=O)(=O)c2ccccc2)cc1	-1.04%
O=C(N[C@H]1CC[C@@H](CCNS(=O)(=O)Cc2ccccc2)O[C@H]1CO)c1ccccc1F	106% (active)
COCC(=O)N1CC(=O)N2[C@H](CO)[C@@H](c3ccc(C#CC4CCCCC4)cc3)[C@@H]2C1	-8.44%
CN1C(=O)c2cc(NC(=O)C3CCOCC3)ccc2OC[C@@H]2O[C@H](CC(=O)NCc3ccccc3F)CC[C@H]21	4.38%
C[C@@H]1CN([C@@H](C)CO)C(=O)c2cc(C3=CCCC3)cnc2O[C@H]1CN(C)Cc1ccccc1F	0.298%
CCCNC(=O)N1CC(=O)N2[C@@H](CO)[C@H](c3ccc(-c4ccc(C)cc4)cc3)[C@@H]2C1	14%
COc1ccc(S(=O)(=O)Nc2ccc3c(c2)C(=O)N([C@@H](C)CO)C[C@H](C)[C@H](CN(C)Cc2ccc4c(c2)OCO4)OCCCC[C@H](C)O3)cc1	-9.48%
O=C(NC1CCCCC1)[C@@H]1[C@@H](CO)[C@@H]2Cn3c(cccc3=O)[C@@H]2N1C(=O)CC1CC1	1.5%
C[C@@H]1CN([C@@H](C)CO)C(=O)c2c(c3ccccc3n2C)-c2ccccc2CO[C@@H]1CN(C)Cc1ccc2c(c1)OCCN2C	1.33%

SMILES	inhibition
N#C[C@@H]1[C@H](c2ccccc2C2=CCCCC2)[C@@H](CO)N1S(=O)(=O)c1cccc(F)c1	124% (active)
CO[C@H]1CN(C)C(=O)c2ccc(NC(C)=O)cc2OC[C@H](C)N(C(=O)c2ccccc2)C[C@H]1C	-4.17%
CC(C)CC#Cc1ccc([C@@H]2[C@@H](CO)N3C(=O)CN(C(=O)Nc4ccc(F)cc4)C[C@H]23)cc1	-1.01%
CC(C)NC(=O)N(C)C[C@H]1Oc2ncc(-c3ccc(C(=O)N(C)C)cc3)cc2C(=O)N([C@H](C)CO)C[C@H]1C	-3.24%
CN(C)C(=O)[C@@H]1[C@@H](CO)[C@@H]2Cn3c(ccc(C4=CCCC4)c3=O)[C@H]1N2Cc1ccccn1	6.14%
C/C=C/c1ccc([C@H]2[C@@H](CO)N[C@@H]2CN(CC)C(=O)CN2CCOCC2)cc1	-4.11%
CN1CCN(C(=O)C[C@@H]2CC[C@@H]3[C@@H](COc4ccc(NC(=O)c5ccc(F)c(F)c5)cc4C(=O)N3C)O2)CC1	-20.1%
CN(C)C(=O)[C@@H]1[C@@H](CO)[C@@H]2Cn3c(ccc(-c4ccccc4F)c3=O)[C@@H]2N1C(=O)C1CC1	-4.07%
CCCNC(=O)N1[C@@H]2CN(C)c3ccccc3[C@@H]2[C@@H]1CO	7.1%
Cc1ccc(S(=O)(=O)N[C@@H]2CC[C@@H](CCn3cc(C4CC4)nn3)O[C@@H]2CO)cc1	1.11%
O=C([C@@H]1[C@@H](CO)[C@@H]2Cn3c(ccc(-c4ccccc4F)c3=O)[C@H]1N2C(=O)C1CCC1)N1CCCCC1	3.88%
C[C@@H]1CCCCO[C@H](CN(C)C(=O)c2ccccc2)[C@H](C)CN([C@@H](C)CO)C(=O)c2cc(NC(=O)Nc3ccc4c(c3)OCO4)ccc2O1	-5.3%
Cc1ccc(CN(C)C[C@H]2OCc3cn(nn3)CCCC(=O)N([C@@H](C)CO)C[C@H]2C)cc1	-1.4%
C[C@@H]1CN([C@@H](C)CO)C(=O)c2cc(NS(C)(=O)=O)ccc2O[C@@H]1CN(C)C(=O)Nc1ccccc1	-7.83%
CO[C@H]1CC[C@H]2CCN(C)C(=O)C[C@@H](c3ccccc3)CN(C)C(=O)c3cccc(C#N)c3OC[C@@H]1O2	0.912%
CN1C(=O)c2cc(NC(=O)C3CCC3)ccc2OC[C@@H]2O[C@@H](CC(=O)NCc3ccccc3F)CC[C@@H]21	88.8% (active)
N[C@@H]1CC[C@H](CCn2cc(C3CC3)nn2)O[C@@H]1CO	5.57%
CCC(=O)Nc1ccc2c(c1)C(=O)N(C)C[C@H](OC)[C@@H](C)CN(C(=O)c1cnccn1)[C@@H](C)CO2	10.3%
CCCC#Cc1ccc([C@H]2[C@@H](CO)N3C(=O)CN(C(=O)c4ccncc4)C[C@@H]23)cc1	-18.5%
COc1ccc2c(c1)C=CC1(O2)N(CCO)c2ccccc2C1(C)C (configuration not stated)	97.1% (active)
Cn1c(=O)n(C)c2cc(S(=O)(=O)Nc3ccc(F)cc3)ccc21	0.871%
CO[C@H]1CN(C)C(=O)c2ccc(NS(C)(=O)=O)cc2OC[C@H](C)N(C(=O)C2CCC2)C[C@H]1C	3.67%

From PubChem BioAssay AID652163 (Broad Institute, 2013)
